A selection: hits, their analogues and other compounds. The true share with any hit is near 3.1%.
Hsp70 act: Hsp70 transcriptional activation, primary screen. AID 1203. 200,000 tested, 0.04% active. activation, % at 10 µM. HeLa Hsp70 promoter luciferase reporter, luminescence; scaled: vehicle 0, proteasome-inhibitor control 100%;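 active = activation above the mean across all tested compounds plus 3 SD, cutoff set per campaign, cut at about 5.5% in these data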;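 also: 100% = MG132 at 30 µM as the positive control and 0% = DMSO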
HKDC1 inh: HKDC1 (human) hexokinase inhibition. Q2TB90. recombinant HKDC1, G6PDH/diaphorase resazurin coupled fluorescence. inhibition, % at 20 µM. 340,000 tested, 0.16% active. AID 493160;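 active = inhibition above about 35% when tested at 20 µM, limit read from the data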;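 also: plate controls were DMSO wells with enzyme for no effect and DMSO wells lacking enzyme for full effect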
Target sequence (Q2TB90 whole entry, looked up): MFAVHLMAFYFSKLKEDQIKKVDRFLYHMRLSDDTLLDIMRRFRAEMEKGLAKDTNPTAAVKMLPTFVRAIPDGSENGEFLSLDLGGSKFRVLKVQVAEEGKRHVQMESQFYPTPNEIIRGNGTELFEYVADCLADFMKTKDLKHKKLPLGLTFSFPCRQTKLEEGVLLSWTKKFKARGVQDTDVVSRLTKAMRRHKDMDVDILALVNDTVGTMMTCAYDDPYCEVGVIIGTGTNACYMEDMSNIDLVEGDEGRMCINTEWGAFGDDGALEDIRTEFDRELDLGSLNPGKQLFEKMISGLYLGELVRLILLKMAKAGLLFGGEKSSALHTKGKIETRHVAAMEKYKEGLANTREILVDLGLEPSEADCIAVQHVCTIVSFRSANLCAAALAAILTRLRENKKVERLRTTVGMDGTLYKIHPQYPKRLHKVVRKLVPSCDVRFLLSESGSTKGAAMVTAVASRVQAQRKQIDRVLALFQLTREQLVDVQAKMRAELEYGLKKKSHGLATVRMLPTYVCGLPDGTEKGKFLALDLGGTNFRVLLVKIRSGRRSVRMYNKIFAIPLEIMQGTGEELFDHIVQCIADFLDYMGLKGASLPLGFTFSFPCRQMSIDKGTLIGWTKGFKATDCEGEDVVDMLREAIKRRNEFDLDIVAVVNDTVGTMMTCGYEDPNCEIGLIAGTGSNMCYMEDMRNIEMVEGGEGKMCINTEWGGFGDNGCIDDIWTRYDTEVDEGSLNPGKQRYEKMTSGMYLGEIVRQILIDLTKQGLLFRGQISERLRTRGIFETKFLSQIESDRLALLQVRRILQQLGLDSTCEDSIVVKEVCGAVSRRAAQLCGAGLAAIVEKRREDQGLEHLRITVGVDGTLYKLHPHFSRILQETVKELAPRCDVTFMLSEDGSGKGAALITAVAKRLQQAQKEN
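Test system: HK5 enzyme. Quantity: 5 µg/mL HK5 final. Reagent: glucose and ATP substrates. Schedule: 90 min reaction incubation at room temperature, dark. Technique: resazurin-to-resorufin fluorescence via G6PDH and diaphorase coupling, 525/613 nm. Control set: DMSO wells with and without enzyme mix.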
HSF1 inhib: HSF1 inhibition; activity change, negative = inhibition, % at 7.5 µM (by protocol); 300,000 tested, 0.77% active; NIH3T3-HGL HSE-luciferase, MG132-induced, luminescence 8 h; hits give low values;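 active = more than half of replicate wells show activity change below -50%, luminescence cut by over half; inconclusive = some wells, but at most half, below -50%; inactive = no replicate well below -50%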;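 also: luciferase reports HSF-1 transcriptional activity via heat shock element; 0% = median of DMSO wells and -100% = zero luminescence signal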
HSP90 inh: HSP90 refolding inhibition in rabbit reticulocyte lysate | 290,000 tested, 0.91% active | luciferase refolding luminescence, 3 h | inhibition, % at 5.6 µM;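 active = inhibition above the screen-wide mean plus 3 SD, computed separately per campaign, cut at about 16% in these data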;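 also: 0% = DMSO wells and 100% = 60 µM geldanamycin wells; inhibitors lower the luminescence because luciferase stays unfolded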
Tb hexokinase: T. brucei hexokinase 1 inhibition; recombinant TbHK1, G6PDH-coupled NADH A340; inhibition, % at 10 µM; 220,000 tested, 0.11% active; AID 1430;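 active = inhibition of 50% or more in the single-dose primary screen; inactive = inhibition below 50%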
HSF-1 act: increases HSF-1 driven luciferase reporter signal. AID 504408. activation, % at 9 µM. NIH3T3-HGL HSF-1 luciferase reporter, MG132, 8 h; 100% = twice DMSO control signal. 300,000 tested, 1.7% active;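 active = mean replicate activation of at least 50% with a set share of replicates each reaching 50%; inconclusive = only one of those two conditions met; inactive = mean below 50% and too few replicates reaching it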;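 also: 0% = median of the neutral control wells and 100% = twice that signal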
Hsp70 act DR: activates Hsp70 transcription in dose response; HeLa hsp70.1pr-luc reporter, luciferase luminescence; 70 tested, 10% active; shares compounds with Hsp70 act; calls only at 99 µM;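 active = over 50% activation at some tested dose; inactive = under 50% activation at every tested dose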
G6PDH counter: inhibits Leuconostoc G6PDH, counter-screen for TbHK1 inhibitors | shares compounds with Tb hexokinase | purified G6PDH, NADH absorbance, 1 h | inhibition, % at 10 µM | 210 tested, 7% active;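 active = at least 50% inhibition in the glucose-6-phosphate dehydrogenase coupled counterscreen; inconclusive = no clear call, values can overlap the other calls; inactive = inhibition below 50%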
TbHK1 confirm: confirmation of Trypanosoma brucei hexokinase 1 inhibitors; shares compounds with Tb hexokinase; recombinant TbHK1, G6PDH-coupled NADH A340 absorbance; inhibition, % at 10 µM; 210 tested, 10% active;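 active = inhibition of at least 50% in both of the two screening runs; inconclusive = at least 50% in one run, below 50% in the other; inactive = inhibition below 50% in both runs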;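 also: 0% and 100% set by the maximum and minimum signal control wells on each plate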
HSP90 confirm: HSP90 inhibition, confirmation assay | shares compounds with HSP90 inh | rabbit reticulocyte lysate, luciferase refolding luminescence, 3 h | inhibition, % at 5.9 µM | 2,300 tested, 64% active | AID 1846; in the data active = inhibition above about 18%;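 also: 0% = vehicle wells and 100% = reference inhibitor wells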
luciferase ctr: counter-screen for HSP90 inhibitors: inhibitors of firefly luciferase | shares compounds with HSP90 inh | purified native firefly luciferase, luminescence | inhibition, % at 5.9 µM | 2,300 tested, 48% active;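 active = inhibition above the mean inhibition of all tested sample wells plus 3 SD, cut at about 10% in these data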;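 also: 0% = DMSO with luciferase and 100% = wells lacking luciferase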
HKDC1 act conf: confirmation of human HKDC1 activators | inhibition, % at 20 µM | shares compounds with HKDC1 inh | 740 tested, 14% active | recombinant HKDC1, G6PDH/diaphorase resazurin fluorescence; hits give low values | AID 504708;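 active = inhibition at or below a set negative limit, negative inhibition meaning the enzyme was activated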
The depositor's hits bear a star; i = inactive; ? = inconclusive; . = no result given; + = active, no number.

SMILES	Hsp70 act	HKDC1 inh	HSF1 inhib	HSP90 inh	Tb hexokinase	HSF-1 act	G6PDH counter	TbHK1 confirm	others
CN(C)/C=C1/NC(=S)NC1=O	6.1*	-5	3	2	-53	2	.	.	Hsp70 act DR=i
CCn1nnnc1SCC(=O)N1CCCCC1	.	-7	0	.	.	2	.	.
C[C@@H]1O[C@@H](O[C@@H]2[C@@H](O)[C@H](OCCc3ccc(O)c(O)c3)O[C@H](CO)[C@H]2OC(=O)/C=C/c2ccc(O)c(O)c2)[C@H](O)[C@H](O)[C@H]1O	.	0	.	.	.	.	.	.
Cc1cc(C)c2c(=O)n(CC(=O)Nc3ccc(Br)c(C)c3)sc2n1	.	6	-4	1	51*	5	-6	42
O=C(NC(=S)NNS(=O)(=O)c1ccccc1)c1ccccc1[N+](=O)[O-]	0	-30	3	-3	65*	6	-22	-1
O=C(NC1CC2CCCC(C1)N2C(=O)NC1CCCCC1)c1ccc(F)cc1 (configuration not stated)	0	-3	-6	3	65*	-4	-8	-3
CCCCNC(=O)c1ccc2c(c1)N(CC)C(=O)CS2	1	3	6	0	-9	0	.	.
COc1ccccc1NS(=O)(=O)c1ccc(NC(C)=O)cc1	0	-16	2	3	-5	6	.	.
COc1ccc(N(C)S(=O)(=O)c2ccc3c(c2)NC(=O)CO3)c(OC)c1	.	1	0	2	.	-2	.	.
CCC(=O)N1CCc2cc(S(=O)(=O)NCCC(=O)Nc3cc(C)cc(C)c3)ccc21	0	-1	2	0	0	-13	.	.
CC1CN(S(=O)(=O)c2cc(C(=O)N(C)Cc3cccs3)ccc2Cl)CC(C)O1 (configuration not stated)	.	8	.	.	.	.	.	.
O=C(O)C(Cc1ccccc1)N1C(=O)/C(=C/C=C/c2ccco2)SC1=S (configuration not stated)	.	37*	-2	7	51*	-16	-71	40	HKDC1 act conf=-2
O=C(Cn1sc2ccccc2c1=O)NC12CC3CC(CC(C3)C1)C2	0	0	-6	3	66*	2	-14	85*
O=C(CCNC(=O)c1ccc([N+](=O)[O-])cc1)NC1CCCCCC1	.	-3	.	.	.	.	.	.
O=C(Cc1ccc(F)cc1)Nc1nnc(-c2ccc(F)cc2)o1	.	-2	-5	5	.	7	.	.
CC1C/C(=C/c2ccncc2)C(=O)/C(=C/c2ccncc2)C1 (configuration not stated)	178*	43*	30	4	-18	32	.	.	Hsp70 act DR=+;HKDC1 act conf=-5
CN(C)c1ccc2nc3ccc(=[N+](C)C)cc-3sc2c1	0	36*	26	15	75*	48	128*	77*	HKDC1 act conf=25
CCCCN(C)CCNC(=O)CN1C(=O)CSc2ccc(S(=O)(=O)N3CCCC3)cc21	.	-2	0	-3	.	2	.	.
O=[N+]([O-])c1ccc2oc(C(O)c3cccc(Cl)c3)cc2c1 (configuration not stated)	.	3	4	-4	.	0	.	.
Cn1cccc1/C=C1\SC(=S)N(NC(=O)c2ccccc2O)C1=O	.	6	2	2	7	-7	.	.
NC(Cc1cccc2nsnc12)C(=O)O (configuration not stated)	0	1	-2	1	58*	-7	-18	-7
CCOC(=O)c1sc(NC(=O)CSc2nnc(Cc3ccccc3)o2)c(C#N)c1C	-1	-40	-2	-2	17	10	.	.	HKDC1 act conf=-30
O=C(O)CCn1nnc(-c2cccs2)n1	0	8	4	3	54*	35	-3	1
Cc1cc(C(=O)Cn2ncc(Cl)c(Cl)c2=O)c(C)n1CC(F)(F)F	16*	1	-5	9	-3	-6	.	.	Hsp70 act DR=i
Cc1ccc(N=Nc2ccc(O)c3ncccc23)cc1	0	-28	124	4	81*	123*	-20	0
SMILES	Hsp70 act	HKDC1 inh	HSF1 inhib	HSP90 inh	Tb hexokinase	HSF-1 act	G6PDH counter	TbHK1 confirm	others
CS(=O)(=O)N1CCN(c2ccc(NC(=O)c3ccc([N+](=O)[O-])o3)cc2)CC1	8.1*	-2	.	-1	-25	.	.	.	Hsp70 act DR=i
O=S(=O)(Nc1cc(Sc2ncn[nH]2)c(O)c2ccccc12)c1ccccc1	0	55*	.	93*	6	.	.	.	HSP90 confirm=7;luciferase ctr=9.4*;HKDC1 act conf=48
CC(NC(=O)c1ccncc1)C(c1cccs1)N1CCOCC1 (configuration not stated)	0	-5	3	-2	2	5	.	.
O=C1C(Cl)=C(NCc2cccnc2)C(=O)c2ccccc21	.	-45	33	18*	.	40	.	.	HSP90 confirm=5;luciferase ctr=-3;HKDC1 act conf=-45*
O=C(CN1CCCC1)Nc1ccc2c(c1)CCC2	0	0	0	-1	3	7	.	.
CC[n+]1c(/C=C2\Sc3ccccc3N2C)ccc2cccc(C)c21	8.9*	-40	?	-2	-10	-11	.	.	Hsp70 act DR=i;HKDC1 act conf=-38*
Cc1c(O)ccc(C(=O)CN2CCN(Cc3ccc4c(c3)OCO4)CC2)c1O	79*	-12	-7	84*	-46	-18	.	.	Hsp70 act DR=i;HSP90 confirm=-7;luciferase ctr=-11
CCCCN(c1ccccc1)S(=O)(=O)c1cccc2cccnc12	.	0	6	-5	-9	16	.	.
O=c1c(Br)c(Br)cnn1-c1ccccc1	7.4*	9	.	-8	-5	.	.	.	Hsp70 act DR=i
Cc1c(C(=O)Nc2ccccc2)cn2c(nc3ccccc32)c1C#N	0	7	12	35*	9	36	.	.	HSP90 confirm=2;luciferase ctr=-2
COc1ccc(CN2CCN(c3nc4ccccc4s3)CC2)cc1	.	1	2	-6	.	12	.	.
Cc1ccc(N/C=C/c2onc(C)c2[N+](=O)[O-])cc1	.	-6	0	-10	-18	10	.	.
